Results from ChEMBL document CHEMBL4725282, “Discovery of a Conformationally Constrained Oxazolidinone with Improved Safety and Efficacy Profiles for the Treatment of Multidrug-Resistant Tuberculosis” (J Med Chem, 2020).

Columns and labels:
Assay type in all cases: organism-based
[1] = Toxicity in male Sprague-Dawley rat assessed as mortality at 50 to 450 mg/kg/day, po administered for 4 weeks; settings: in vivo, 672 h, dose 50-450 mg/kg/day
[2] = Toxicity in male Sprague-Dawley rat assessed as histopathological changes at 50 to 450 mg/kg/day, po administered for 4 weeks measured post last dose; settings: in vivo, 672 h, dose 50-450 mg/kg/day
[3] = Toxicity in male Sprague-Dawley rat assessed as change in white blood cell count at 50 mg/kg/day, po administered for 4 weeks followed by 2 week recovery period (Rvb =6.12 +/- 1.10 10^9/L); settings: in vivo, 672 h
Outline: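 SD rats aged 6-7 weeks, 24 per group (12 female, 12 male): vehicle, 50, 150 or 450 mg/kg/day given orally once daily for 4 weeks, then 2-week recovery. 8 per sex per group dissected after the last dose and 4 per sex after 14-day recovery. Hematology included WBC count, reported as mean ± SD (n = 12), compared with vehicle.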

[4] = Toxicity in male Sprague-Dawley rat assessed as change in mean platelet volume at 50 mg/kg/day, po administered for 4 weeks followed by 2 week recovery period (Rvb =7.0 +/- 0.4 fL); settings: in vivo, 672 h
[5] = Toxicity in female Sprague-Dawley rat assessed as change in mean platelet volume at 150 mg/kg/day, po administered for 4 weeks followed by 2 week recovery period (Rvb =7.1 +/- 0.5 fL); settings: in vivo, 672 h
[6] = Toxicity in female Sprague-Dawley rat assessed as change in mean corpuscular volume at 150 mg/kg/day, po administered for 4 weeks followed by 2 week recovery period (Rvb =56.1 +/- 0.8 fL); settings: in vivo, 672 h

In the case of CC(=O)NC[C@@H]1OC(=O)N2c3cc(F)c(N4CCSCC4)cc3OC[C@@H]12, the Activity [1] is reported as “Non-Toxic”, the Activity [2] is reported as “Non-Toxic” and the Activity [3] is reported as 6.22 10^9/L. For the same compound, the Activity [4] was 7 fL, the Activity [5] was 7.4 fL and the Activity [6] was 56.6 fL.
